Data reported in ChEMBL document CHEMBL1154677, “Microtubule-stabilizing activity of zampanolide, a potent macrolide isolated from the Tongan marine sponge Cacospongia mycofijiensis” (J Med Chem, 2009).
Active and inactive are the calls of the source. The calls are words filed in the database; no cut-off is given here.

Assays:
[1] = Cytotoxicity against p-glycoprotein overexpressing human A2780AD cells by MTT cell proliferation assay; assay type: functional, cell-based; conditions: A2780 ADR
Summary of the method: (§1)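 A2780 parental and P-gp-overexpressing A2780AD ovarian cells in RPMI-1640 with 10% fetal calf serum and 0.25 units/mL insulin.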

1A9 [2] = test: Cytotoxicity against human 1A9 cells assessed as mitotic cells with multiple asters at 20 nM after 12 hrs by immunocytochemistry; assay type: functional
Summary of the method: (§2)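 1A9 cells on glass coverslips attached 24 h, then dosed at 0-20 nM for 12 h. Fixed in ice-cold methanol/acetone 1:1, blocked with 5% BSA in PBST, stained with anti-α-tubulin and Alexa 488 secondary plus DAPI, viewed by confocal microscopy. Percent of interphase cells with bundles and mitotic cells with multiple asters scored; n = 3 preparations.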

1A9 [3] = test: Cytotoxicity against human 1A9 cells assessed as mitotic cells with multiple asters at 5 nM after 12 hrs by immunocytochemistry; assay type: functional; summary of the method: as §2
1A9 [4] = test: Cytotoxicity against human 1A9 cells assessed as interphase cells with microtubule bundles at 20 nM after 12 hrs by immunocytochemistry; assay type: functional; summary of the method: as §2
1A9 [5] = test: Cytotoxicity against human 1A9 cells assessed as mitotic cells with multiple asters at 10 nM after 12 hrs by immunocytochemistry; assay type: functional; summary of the method: as §2
1A9 [6] = test: Cytotoxicity against human 1A9 cells assessed as interphase cells with microtubule bundles at 5 nM after 12 hrs by immunocytochemistry; assay type: functional; summary of the method: as §2
1A9 [7] = test: Cytotoxicity against human 1A9 cells assessed as interphase cells with microtubule bundles at 10 nM after 12 hrs by immunocytochemistry; assay type: functional; summary of the method: as §2
HL-60 [8] = test: Cytotoxicity against human HL60 cells assessed as increase in cell diameter after 48 hrs by Giemsa staining; assay type: functional, cell-based
Summary of the method: (§3)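 HL-60 cells given 2-8 nM for 48 h, cytospun onto slides, air-dried, fixed in 100% methanol, Giemsa-stained. Cell diameter measured and compared with untreated cells.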

HL-60 [9] = test: Cytotoxicity against human HL60 cells assessed as increase in cell diameter at 8 nM after 48 hrs by Giemsa staining; assay type: functional; summary of the method: as §3
1A9 [10] = test: Cytotoxicity against human 1A9 cells after 72 hrs by MTT assay; assay type: functional, cell-based; conditions: 1A9, 72 h
Summary of the method: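 1A9 ovarian carcinoma in RPMI-1640 with 10% fetal calf serum, penicillin-streptomycin and 0.25 units/mL insulin. 72 h exposure, MTT dye reduction, IC50 from dose-response curves; n = 6 preparations.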

HL-60 [11] = test: Cytotoxicity against human HL60 cells assessed as cell death at 10 nM after 48 hrs by Trypan blue exclusion test; assay type: functional, cell-based
Summary of the method: (§4)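 HL-60 cells exposed to drug, then viability counted by Trypan blue dye exclusion at 24 h and 48 h; n = 2 preparations.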

1A9 [12] = test: Cytotoxicity against human 1A9 cells assessed as interphase cells with microtubule bundles at 8 nM after 12 hrs by immunocytochemistry; assay type: functional; summary of the method: as §2
HL-60 [13] = test: Cytotoxicity against human HL60 cells after 48 hrs by MTT assay; assay type: functional, cell-based; conditions: HL-60, 48 h
Summary of the method: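 HL-60 in RPMI-1640 with 10% fetal calf serum plus penicillin-streptomycin. 48 h drug exposure, growth by MTT dye reduction, IC50 from dose-response curves; n = 5 preparations.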

Tubulin (Homo sapiens) [14] = target: T1, Tubulin (Homo sapiens) (UniProt P68371+Q9H4B7+P0DPH7+P68366+Q13509+Q71U36+P04350+Q3ZCM7+P07437+P68363+Q9BQE3+Q6PEY2+Q13885+Q9BVA1+Q9BUF5); test: Induction of tubulin polymerization in human 1A9 cells after 16 hrs by Western blotting; assay type: cell-based
Summary of the method: (§5)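 1A9 cells dosed for 16 h. Lysates split into soluble and particulate fractions at 14000g for 10 min, electrophoresed and immunoblotted for α-tubulin with Cy5 secondary. Percent polymerized = pellet band density / (soluble + pellet) by densitometry; four independent experiments.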

Bos taurus = organism: Bos taurus; test: Induction of bovine tubulin polymerization at 10 uM after 1hr in presence of 1 mM GTP
Summary of the method: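 Purified bovine brain tubulin, 2 μM, in 80 mM PIPES, 0.5 mM EGTA, 2 mM MgCl2, 1 mM GTP, pH 6.9, no MAPs. Reaction started by adding drug at 10 μM, 37 °C; ethanol 1% final in controls. A340 read every 30 s for 1 h; three experiments.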

A2780 [15] = test: Cytotoxicity against human A2780 cells by MTT cell proliferation assay; assay type: functional, cell-based
Tubulin (Homo sapiens) [16] = target: T1, Tubulin (Homo sapiens); test: Induction of tubulin polymerization in human 1A9 cells at 100 nM after 16 hrs by Western blotting; assay type: cell-based; summary of the method: as §5
HL-60 [17] = test: Cytotoxicity against human HL60 cells at 2 nM after 24 hrs by Trypan blue exclusion test; assay type: functional, cell-based; summary of the method: as §4
1A9 [18] = test: Cytotoxicity against human 1A9 cells assessed as mitotic cells with multiple asters at 8 nM after 12 hrs by immunocytochemistry; assay type: functional; summary of the method: as §2
HL-60 [19] = test: Cell cycle arrest in human HL60 cells assessed as accumulation in G2/M phase at 2 to 10 nM after 16 hrs by flow cytometry; assay type: functional, cell-based
Summary of the method: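 HL-60 cells in RPMI-1640 with 10% fetal calf serum, exposed 16 h over 2-10 nM. Propidium iodide stain, DNA content by flow cytometry, G2/M and subdiploid fractions scored.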

A2780 [20] = test: Selectivity ratio of IC50 for p-glycoprotein overexpressing human A2780AD cells to IC50 for human A2780 cells; assay type: functional; summary of the method: as §1

Row | Compound | IC50 [1] | Activity (1A9 [2]) | Activity (1A9 [3]) | Activity (1A9 [4]) | Activity (1A9 [5]) | Activity (1A9 [6]) | Activity (1A9 [7]) | other results
1 | CC(=O)O[C@H]1C(=O)[C@@]2(C)[C@H]([C@H](OC(=O)c3ccccc3)[C@]3(O)C[C@H](OC(=O)[C@H](O)[C@@H](NC(=O)c4ccccc4)c4ccccc4)C(C)=C1C3(C)C)[C@]1(OC(C)=O)CO[C@@H]1C[C@@H]2O [PACLITAXEL] | 415 nM | 52.2% | 6.6% | 81.9% | 43.3% | 13.7% | 76.5% | 
2 | C=C1C[C@@H]2C/C=C/C(=O)C/C(C)=C\C=C\C(=O)O[C@H]([C@H](O)NC(=O)/C=C\C=C\C)C/C(C)=C/[C@H](C1)O2 [ZAMPANOLIDE] | 7.5 nM | 57.3% | 4.3% | 74.3% | 51.4% | 9.6% | 55% | Activity (HL-60 [8]): Dose-dependent effect; Activity (HL-60 [9]): 28.7 micrometer; IC50 (1A9 [10]): 14.3 nM; Activity (HL-60 [11]): Active; Activity (1A9 [12]): 28.6%; IC50 (HL-60 [13]): 4.3 nM; Activity (Tubulin (Homo sapiens) [14]): Dose-dependent effect; Activity (Bos taurus): Active; IC50 (A2780 [15]): 7.1 nM; Activity (Tubulin (Homo sapiens) [16]): Active; Activity (HL-60 [17]): Active; Activity (1A9 [18]): 21.6%; Activity (HL-60 [19]): Active; Ratio IC50 (A2780 [20]): 1.4
